Screening results: PubChem, several laboratories
MEX-5 binding: C. elegans MEX-5 TCR-2 RNA binding activity; Q9XUB2; 300,000 tested, 0.38% active; AID 1832; activity score (negative = inhibition of binding), % at 10 µM; MEX-5/FITC-TCR2 RNA binding, fluorescence polarization; active compounds read low;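 active = inhibition past about -25% in most replicates, and total fluorescence under double the plate's negative control median, limit read from the data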;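 note: 0% = DMSO and -100% = 5 µM competing unlabeled TCR2 RNA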
Target sequence (Q9XUB2 whole entry, looked up): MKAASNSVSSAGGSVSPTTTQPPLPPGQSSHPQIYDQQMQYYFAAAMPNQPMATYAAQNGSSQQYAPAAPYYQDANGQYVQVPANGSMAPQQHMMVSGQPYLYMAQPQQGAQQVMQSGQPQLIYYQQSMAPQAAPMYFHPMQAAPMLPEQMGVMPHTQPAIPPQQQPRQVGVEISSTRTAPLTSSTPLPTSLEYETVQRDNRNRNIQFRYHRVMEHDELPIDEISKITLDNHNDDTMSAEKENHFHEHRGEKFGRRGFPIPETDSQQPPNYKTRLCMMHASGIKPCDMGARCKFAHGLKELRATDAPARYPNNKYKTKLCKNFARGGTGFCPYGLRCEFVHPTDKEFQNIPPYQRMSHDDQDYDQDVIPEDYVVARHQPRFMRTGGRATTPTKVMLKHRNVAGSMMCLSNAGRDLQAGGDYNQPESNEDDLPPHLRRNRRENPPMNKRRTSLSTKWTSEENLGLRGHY
EBV gp42 inh: EBV gp42 inhibition; Q1HVG2; 220,000 tested, 0.42% active; Fluorescence polarization binding assay, mP read-out; inhibition, % (tested at 21.74 µM); in the data active = inhibition above about 50%
NS3 helicase inh: blocks Hepatitis C virus NS3 helicase unwinding; inhibition, % at 10.9 µM; AID 1800; 290,000 tested, 0.56% active; NS3 helicase DNA unwinding, Cy5 molecular beacon fluorescence;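 active = inhibition above the mean of all tested compounds plus 3 SD, set per campaign, cut at about 35% in these data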;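 note: 0% = DMSO wells and 100% = thioflavine S control wells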
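System: HCV NS3 helicase fragment; control set: DMSO and thioflavine S; technique: Cy5 fluorescence at 0 and 60 min, beacon hairpin quenching; reagent: beacon DNA duplex substrate plus ATP; replicates: singlicate; schedule: 1 h reaction at 25 °C, ATP-initiated; medium: MOPS buffer pH 6.5 with MgCl2, DTT, Tween20, BSA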
core dimer inh: HCV core protein dimerization inhibition | TR-FRET GST/Flag-core106 dimerization, 1536-well | inhibition, % at 5 µM | 300,000 tested, 0.33% active;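 active = inhibition above the mean of all tested compounds plus 3 SD, set per screening campaign, cut at about 45% in these data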
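Test system: GST/Flag-tagged HCV core106 proteins; Medium: KF-containing HEPES buffer, pH 7.45, DTT, CHAPS, BSA; Times: compound-protein-antibody incubation 4 h at 22.5 °C; Detection: TR-FRET 671 and 617 nm emission; Benchmarks: wells lacking GST-core106 and wells with excess unlabelled core106.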
EBNA-1 inhibitor: blocks EBNA-1 binding to DNA; EBNA-1 DNA binding, fluorescence polarization; inhibition, % at 14.8 µM; 300,000 tested, 0.34% active; in the data active = inhibition above about 28%
ZTA counter: blocks Epstein-Barr virus ZTA, an EBNA-1 counter-screen. ZTA-DNA binding, fluorescence polarization. inhibition, % at 11 µM. 320,000 tested, 0.15% active; in the data active = inhibition above about 33%
EBNA-1 inh conf: EBNA-1 (EBV) inhibition, confirmation; shares compounds with EBNA-1 inhibitor; Recombinant EBNA-1 DBD, Cy5-DNA fluorescence polarization; inhibition, % at 14.8 µM; 830 tested, 35% active;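 active = mean inhibition across replicates above a set limit taken from the earlier primary screen, cut at about 28% in these data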;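 note: plate controls were EBNA-1 protein with DMSO for no effect and wells lacking EBNA-1 for full effect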
ZTA DNA inh trip: counter-screen for EBNA-1 inhibitors: Epstein-Barr virus ZTA inhibitors, triplicate; Zta-ZRE DNA binding, Cy5 fluorescence polarization; inhibition, % at 11.1 µM; shares compounds with EBNA-1 inhibitor; 830 tested, under 10 active; AID 2328;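 active = mean inhibition over triplicates above a set limit taken from the primary EBNA-1 screen, cut at about 37% in these data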;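 note: purified full length Zta protein with Cy5 labeled ZRE DNA probe; 0% = Zta with DMSO and 100% = wells lacking Zta protein; inhibitors lower polarization by freeing the labeled DNA probe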
Numbers without * were called inactive; nt = not tested or not shown; ! = a repeat was not active. This is a sample that favours compounds with a hit; in the whole collection about 1.7% have one here.

SMILES	MEX-5 binding	EBV gp42 inh	NS3 helicase inh	core dimer inh	EBNA-1 inhibitor	ZTA counter	EBNA-1 inh conf	ZTA DNA inh trip
O=C(CN1C(=O)S/C(=C\C=C\c2ccccc2)C1=O)Nc1ccc(O)cc1	-3	-2	11	37	52*	-18	7	-2
COc1ccc(N2C(=O)[C@H]3[C@@H](C2=O)C2c4ccccc4C=NN2[C@H]3C(=O)C(C)(C)C)cc1 (stereo partly specified)	0	-8	4	3	-1	-11	nt	nt
COc1ccc(OCCOc2ccc(/C=C3\C(=N)N4N=C(C)SC4=NC3=O)cc2)cc1	nt	nt	nt	nt	nt	9	nt	nt
COc1cccc(/C=C2/C(=O)NN(c3ccc(C)c(C)c3)C2=O)c1	-1	nt	0	-3	6	12	nt	nt
Cc1cc(C(=O)N/N=C/c2cc(N=Nc3ccccc3)ccc2O)n[nH]1	-1	18	8	-11	75*	17	-7	38*
Cc1cc(C(=O)CN2C(=O)NC3(CCCc4sccc43)C2=O)c(C)n1-c1ccc(Cl)cc1 (stereo unspecified)	3	-28	-3	28	34*	-4	17	-11
COc1cccc(C2Nc3c(F)cc(Br)cc3C3C=CCC32)c1OC (stereo unspecified)	4	-4	4	-15	4	0	nt	nt
N=C1/C(=C\c2ccc(-c3cccc(C(=O)O)c3)o2)C(=O)N=C2SC=C(c3ccccc3)N12	1	82*	18	25	32*	-8	36*	19
CC1CC(=O)N(CC(=O)Nc2ccccc2F)c2ccccc2S1(=O)=O (stereo unspecified)	0	nt	-2	2	-6	10	nt	nt
O=C(c1ccc2c(=O)n(Cc3ccco3)c(=S)[nH]c2c1)N1CCN(c2ccccc2)CC1	nt	-9	1	4	40*	-27	-1	-1
Cc1c(C#N)c(N)nc2c3c(sc12)NC(=O)CC3c1ccccc1 (stereo unspecified)	2	-8	15	4	63*	-23	25	-2
COC(=O)c1sc(NC(=O)COc2ccc(OC)cc2)nc1C	0	nt	4	5	30*	13	10	9
Cc1cccc(NC(=O)CN2C(=O)S/C(=C\c3cc(C)n(C)c3C)C2=O)c1	-1	-36	15	23	30*	15	10	-7
O=c1c2c3c(sc2n(CCN2CCCC2)c(=O)n1Cc1ccco1)CCCCC3	0	-7	-24	6	4	-3	nt	nt
COc1ccc(CCN2CC(C(=O)N(C)Cc3cccnc3)CC2=O)cc1OC (stereo unspecified)	nt	nt	nt	nt	nt	5	nt	nt
COC(=O)C1=C(CSc2nc3ccccc3s2)NC(=O)NC1c1ccc(F)cc1 (stereo unspecified)	-2	6	-7	9	42*	-3	16	2
Cc1cc(C)cc(NC(=O)Cn2c(-c3ccccc3Cl)nc3ccccc32)c1	-1	11	13	0	60*	1	-10	-9
CC1CC(C)CN(C(=O)CCC(=O)Nc2nnc(C3CCCCC3)s2)C1 (stereo unspecified)	-1	nt	6	1	-9	-6	nt	nt
N#C/C(=C\c1cn(Cc2ccccc2F)c2ccccc12)C(=O)NCc1ccco1	-9	-25	-6	19	62*	6	57*	-6
O=C(Nc1ccon1)c1ccc(N2CCCCC2)c([N+](=O)[O-])c1	1	-4	5	-1	-4	13	nt	nt
CC(/C=C1\SC(=S)N(c2ccc(C(=O)O)cc2)C1=O)=C\c1ccccc1	-3	16	4	17	36*	26	-4	23
COc1ccc(S(=O)(=O)N2CCN(C(=O)CSC(=S)N3CCCC3)CC2)cc1	nt	nt	nt	nt	nt	-1	nt	nt
O=Nc1ccc(NOC(=O)c2ccccc2)cc1	-2	-2	-1	-12	-16	0	nt	nt
Cc1ccc(NC(=S)NC(=O)c2ccc(F)cc2)cc1S(=O)(=O)Nc1ccccc1Cl	0	1	5	23	28*	5	-7	-13
CCS(=O)(=O)N1CCN(S(=O)(=O)c2ccc(S(=O)(=O)NC3CC3)cc2)CC1	-2	nt	5	1	48*	19	44*	16
SMILES	MEX-5 binding	EBV gp42 inh	NS3 helicase inh	core dimer inh	EBNA-1 inhibitor	ZTA counter	EBNA-1 inh conf	ZTA DNA inh trip
CCOc1ccc(NC(=O)c2cccc(NC(=O)c3ccccc3)c2)cc1	0	nt	-14	-7	46*	0	37*	-3
COc1ccc(NC(=O)CC23CC4CC(CC(C4)C2)C3)cn1	2	-6	-10	3	8	21	nt	nt
CCc1oc(C(=O)O)cc1CN(CC)CC	-1	-9	-4	-3	5	-3	nt	nt
COC(=O)N/N=C/c1cc(N=Nc2ccccc2)ccc1O	-1	-9	7	-5	-12	-5	nt	nt
O=C(Nc1cccc(NC(=O)c2ccc(F)cc2)c1)c1ccc(F)cc1	1	nt	-8	12	28*	8	10	2
Cc1cnc(C(=O)Nc2ccc(S(=O)(=O)N(C(C)C)C(C)C)cc2)cn1	1	nt	-1	-9	28*	0	-1	0
CN(CC(=O)NCCCc1ccccc1)S(=O)(=O)c1ccc(Br)cc1	0	nt	8	4	-2	-5	nt	nt
Cc1ccc(CN(C)C(=O)C2CCC(=O)N(CCc3ccccc3)C2)o1 (stereo unspecified)	0	nt	3	nt	nt	nt	nt	nt
CCOC(=O)COc1cccc2c(=O)n(CC(=O)N3CCc4ccccc43)ccc12	0	-23	2	-1	36*	9	17	1
Cc1ccc2[nH]c3c(=O)n(Cc4ccco4)cnc3c2c1	-1	-4	-5	4	51*	15	55*	4
CC[N+](C)(C)CC/C=C1/c2ccccc2Sc2ccc(Cl)cc21	-1	35	-45	-3	-6	5	nt	nt
CC1(c2ccccc2)CC(C)(C)N2C(=O)Cc3cccc1c32 (stereo unspecified)	-1	-1	-3	-2	-6	-12	nt	nt
COCCCNC(=O)c1c(N)n(-c2ccc(S(N)(=O)=O)cc2)c2nc3ccccc3nc12	-3	-23	2	-1	113*	25	65*	-13
CC(=O)COc1ccc2c(c1C)O/C(=C\c1ccco1)C2=O	-2	nt	31	9	5	-4	nt	nt
COc1ccc(N2CC(C(=O)Nc3ccccc3N3CCCC3)CC2=O)c(OC)c1 (stereo unspecified)	-2	nt	nt	-1	3	5	nt	nt
Cc1nnc(N2C(=O)C(O)=C(C(=O)c3ccco3)C2c2ccc(C(C)(C)C)cc2)s1 (stereo unspecified)	-5	40	19	6	5	-13	nt	nt
